Assay results as given in article PMC7114156 (Antiviral Research, 2009).
“And” between values parts separate entries of the source, which are not always exact repeats. Identical values can stand only once. “Also recorded” adds a separate entry of the source.

Assays:
WI38 VA13 = assay: Growth of WI38 VA13; assay type: cell-based, human
How it was run: (§1)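 Cell lines carrying integrated viral genomes were plated in 96-well plates in medium with test compound. Growth was read by ATP luminescence (CellTiter-Glo) for HEK293 and WI38 VA13, and by MTS reduction (A490 after 2 h at 37 °C) for Namalwa, W12 20861, SiHa, Caski and HeLa. K and Imax came from a fit to a modified Hill equation.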

HSV-1 = HSV-1 infection in Vero cells; assay type: cell-based
EBV = assay: Lytic replication of EBV induced by sodium butyrate and PMA in P3HR1 cells; assay type: cell-based
U937 = assay: Growth of U937, MTS; assay type: cell-based, human
How it was run: (§2)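 Cells were plated in 96-well plates in medium holding serial dilutions of test compound, 1 nM to 10 μM, with DMSO ≤1% (v/v) final. Growth was read by MTS after 72 h at 37 °C: 2 h with reagent plus phenazine methosulfate, then A490. K and Imax came from a fit to a modified Hill equation. Vero cells are African Green monkey.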

CIN612 cells = assay: Growth of CIN612 cells, MTS; assay type: cell-based, human
adenovirus type 5 = assay: Adenovirus assay: adenovirus-5 replication in HFF cells, viral DNA by qPCR; assay type: cell-based; conditions: Ad5 in HFF cells, MOI 3, 72 h
[1] = Growth of activated PBMC, MTS; assay type: cell-based; conditions: human, activated PBMCs
How it was run: (§3)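 Primary cells were plated in 96-well plates with serial dilutions of test compound, 3 nM to 100 μM, for 72 h at 37 °C. Read-out was CTG for resting B and CD4 T cells and MTS for PBMC, WI38 and HUVEC. Purity was 90–95% for B cells and 97% for CD4 cells. Activated PBMCs were stimulated with phytohemagglutinin plus IL2.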

U937 cells = assay: Apoptosis assay; assay type: cell-based, human; conditions: U937, 40 h exposure
How it was run: (§4)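 Apoptosis read as cytoplasmic histone-associated DNA fragments with a Cell Death Detection ELISA kit. Exposure was 20 h for IM9 and MT4 and 40 h for W12 and U937. A405 was read kinetically at 30 °C, and the rate per hour came from linear regression of the linear portion. A Fas-activating antibody was the positive control.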

[2] = system: a variety of unrelated viruses; assay: Replication of a variety of unrelated viruses in vitro; assay type: cell-based
Molt4 = assay: Growth of Molt4, MTS; assay type: cell-based, human
How it was run: as §2

HIV-1 = HIV-1 infection in PBMCs; assay type: cell-based
MT4 cells = assay: Apoptosis assay; assay type: cell-based, human; conditions: MT4, 20 h exposure
How it was run: as §4

[3] = Growth of activated primary CD4 T cells, CTG; assay type: cell-based; conditions: human, CC50, host primary cell growth
SV40 strain Pa-57 = assay: SV40 assay: SV40 replication in Vero cells, viral DNA by qPCR; assay type: cell-based; conditions: ratio proportional to viral DNA per cell
How it was run: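 Vero cells at 2 × 10^4 cells/well were allowed to adhere for 4 h. They were infected with SV40 strain Pa-57 at MOI 0.1 for 2 h. Inoculum was removed and test compound added at 100 to 0.003 μM for 3 days. SV40 DNA was read by qPCR, and growth by MTS in parallel on uninfected cells. The SV40 DNA/MTS ratio was expressed as % of untreated control.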

W12 20861 = assay: Growth of W12 20861; assay type: cell-based, human; conditions: 72 h
How it was run: as §1

human keratinocyte (HKC) = assay: Growth of uninfected human keratinocytes; assay type: cell-based; conditions: 4 days
How it was run: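 W12-20850 cells were seeded at 7.5 × 10^3 cells/well into 96-well plates containing test compound, 100 to 0.001 μM. Plates were held 4 days at 37 °C, 5% CO2. Growth was read by MTS (A490), and HPV16 DNA was then measured from the same cells. Uninfected human keratinocytes were run in parallel and read by MTS.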

[4] = Bone marrow toxicity assay, granulocyte/macrophage progenitors; assay type: cell-based; conditions: human, granulocyte/macrophage bone marrow progenitor cells
Jurkat = assay: Growth of Jurkat, MTS; assay type: cell-based, human; conditions: 72 h
How it was run: as §2

primary cells = assay: Growth of primary cells; assay type: cell-based, human; conditions: at concentrations below 1 μM
HEK293 = assay: Growth of HEK293; assay type: cell-based, human
How it was run: as §1

SiHa = assay: Growth of SiHa; assay type: cell-based, human; conditions: 72 h
How it was run: as §1

Vero cells = assay: Growth of uninfected Vero cells, MTS; assay type: cell-based, African Green monkey
How it was run: as §2

[5] = Growth of resting PBMC, MTS; assay type: cell-based; conditions: human, resting PBMCs
HKC/HPV16 cells = assay: Growth of HKC/HPV16 cells, MTS; assay type: cell-based, human
W12 cells = assay: Apoptosis assay; assay type: cell-based, human; conditions: W12, 40 h exposure
How it was run: as §4

HeLa = assay: Growth of HeLa; assay type: cell-based, human; conditions: 72 h
How it was run: as §1

[6] = Growth of HUVEC endothelial cells, MTS; assay type: cell-based; conditions: human
How it was run: as §3

[7] = Growth of resting B cells, CTG; assay type: cell-based; conditions: human
How it was run: as §3

[8] = concentration range 1 nM to 100 μM
[9] = Homo sapiens, read-out: K, Growth, MTS

O=C(N[C@@H]1CCCc2c1[nH]c1ccc(Cl)cc21)c1ccccn1 [GSK983, N-[(1R)-6-Chloro-2,3,4,9-tetrahydro-1H-carbazol-1-yl]-2-pyridinecarboxamide]
EC50 (WI38 VA13; Homo sapiens, WI-38 VA13, 72 h, read-out: K, Growth, CTG): 16 ± 5 nM | Imax, Growth, CTG (WI38 VA13; WI38 VA13, SV40 integrated, 72 h): 28% and 28 ± 2% | Susceptibility of HSV-1 (HSV-1; at concentrations below 1 μM): not susceptible | Inhibition of HSV-1 infection in Vero cells (HSV-1; [8]): 50% inhibition in the micromolar range | Susceptibility of lytic replication of EBV (EBV; at concentrations below 1 μM): not susceptible | Inhibition of lytic replication of EBV below 10 μM (EBV; below 10 μM, data not shown): No significant inhibition | Inhibition of lytic replication of EBV (EBV; induced by sodium butyrate and PMA in P3HR1 cells, data not shown): did not inhibit | EC50 (U937; Homo sapiens, U-937, 72 h, read-out: K, growth, MTS): 26 ± 4 nM | Outcome of growth inhibition over time (U937; U937, 3 days, rate of MTS reduction): cytostasis | Imax, Growth, MTS (U937; U937, monocyte, 72 h): 55 ± 2% | Imax, Growth, MTS (CIN612 cells; CIN612): 70 ± 1% | EC50 (CIN612 cells; [9]): 2.8 ± 0.1 nM | Imax, viral DNA by qPCR (adenovirus type 5): 100% | CC50 at 72 h [1]: 224000 nM | Apoptosis (U937 cells): apoptosis did not occur | Observed maximum inhibition of viral DNA ([2]; productive or episomal infections): 86–99% | EC50 ([2]; read-out: EC50 values, replication of a variety of unrelated viruses in vitro): 5 to 20 nM | EC50 (Molt4; Homo sapiens, MOLT-4, 72 h, read-out: K, growth, MTS): 13 ± 1.3 nM | Imax, Growth, MTS (Molt4; Molt4, T lymphoblast, 72 h): 85 ± 2% | Susceptibility of HIV (HIV-1; at concentrations below 1 μM): not susceptible | Inhibition of HIV-1 infection in PBMCs (HIV-1; [8]): 50% inhibition in the micromolar range | Apoptosis (MT4 cells): induced apoptosis | CC50 at 72 h [3]: 57000 nM | Imax for reduction of the ratio SV40 DNA / MTS activity of Vero cells (SV40 strain Pa-57): 79 ± 2% | K for reduction of the ratio SV40 DNA / MTS activity of Vero cells (SV40 strain Pa-57): 12 ± 2 nM | EC50 (W12 20861; [9]): 25 ± 9 nM | Imax, Growth, MTS (W12 20861; W12 20861, HPV16 integrated): 35 ± 2.8% | Imax, Growth, MTS (human keratinocyte (HKC)): ∼100% | K, Growth, MTS (human keratinocyte (HKC)): 40,000 ± 11,800 nM | CC50 [4]: 160000 nM | EC50 (Jurkat; Homo sapiens, read-out: K, growth, MTS): 52 ± 3 nM | Imax, Growth, MTS (Jurkat; T lymphoblast): 51 ± 1% | Inhibition of growth of primary cell types (primary cells): None of the primary cell types tested was significantly inhibited; also recorded: does not impact the growth | Imax, Growth, CTG (HEK293; HEK293, Adenovirus 5 integrated, 72 h): 52 ± 2% | EC50 (HEK293; Homo sapiens, HEK293, 72 h, read-out: K, Growth, CTG): 12 ± 2 nM | Imax, Growth, MTS (SiHa; HPV16 integrated): 39 ± 1.6% | EC50 (SiHa; [9]): 37 ± 6 nM | Outcome of growth inhibition over time (Vero cells; data not shown): cytostasis | Imax, uninfected host cell growth, MTS (Vero cells; data of Fig. 3): 37% | Imax, Growth, MTS (Vero cells; kidney epithelial, 72 h, 4 titrations): 43 ± 1% | CC50 at 72 h [5]: 520000 nM | Imax, Growth, MTS (HKC/HPV16 cells; HKC/HPV16): 59 ± 1% | EC50 (HKC/HPV16 cells; [9]): 3 ± 0.4 nM | Apoptosis (W12 cells): apoptosis did not occur | Imax, Growth, MTS (HeLa; HPV 18 integrated): 50 ± 0.8% | EC50 (HeLa; [9]): 20 ± 2 nM | CC50 at 72 h [6]: > 10000 nM | CC50 at 72 h [7]: > 10000 nM
